ChEMBL document CHEMBL1155700, “Cancer chemopreventive agents. New depsidones from Garcinia plants” (J Nat Prod, 2001)

Assays:
Raji [1] = experiment: Inhibition of 12-O-tetradecanoylphorbol-13-acetate-induced EBV-early antigen activation in human Raji cells assessed as EA activation at 10 molar ratio after 48 hrs relative to TPA; type: cell-based; parameters: scale not given: the % may be the effect or the level left; conditions: human gammaherpesvirus 4
Procedure, shortened: (§1)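 Raji cells at 10⁶ cells/mL were resuspended in RPMI 1640/10% FCS containing 4 mM n-butyric acid inducer, 32 pmol TPA (20 ng/mL) and 32, 16, 3.2 or 0.32 nmol compound (DMSO), then held 48 h at 37 °C. EA-positive cells were scored blind, at least 500 cells per assay. Activation is expressed as % of the TPA-only positive control (100%), mean ± SD. IC50 is given as mol ratio/TPA.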

Raji [2] = experiment: Inhibition of 12-O-tetradecanoylphorbol-13-acetate-induced EBV-early antigen activation in human Raji cells assessed as EA activation at 1000 molar ratio after 48 hrs relative to TPA; type: cell-based; parameters: scale not given: the % may be the effect or the level left; conditions: human gammaherpesvirus 4; procedure, shortened: as §1
[3] = Inhibition of 12-O-tetradecanoylphorbol-13-acetate-induced EBV-early antigen activation in human Raji cells assessed as EA activation per 32 pmol TPA after 48 hrs; type: cell-based, human gammaherpesvirus 4; procedure, shortened: as §1
[4] = Cytotoxicity against human Raji cells assessed as cell viability at 500 molar ratio after 48 hrs by trypan blue staining relative to TPA; type: cell-based; conditions: read-out: Activity
Procedure, shortened: (§2)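 Raji cells grown to 10⁶ cells/mL, pelleted, resuspended in RPMI 1640 with 10% FCS, 4 mM n-butyric acid, 32 pmol TPA (20 ng/mL in DMSO) plus test compound in DMSO (0.32–32 nmol; mole ratio to TPA 10–1000). After 48 h at 37 °C, cell number and viability were counted on a hemocytometer by Trypan Blue exclusion. At least 60% viability was required for valid EA data.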

[5] = Cytotoxicity against human Raji cells assessed as cell viability at 100 molar ratio after 48 hrs by trypan blue staining relative to TPA; type: cell-based; conditions: read-out: Activity; procedure, shortened: as §2
Raji [6] = experiment: Inhibition of 12-O-tetradecanoylphorbol-13-acetate-induced EBV-early antigen activation in human Raji cells assessed as EA activation at 100 molar ratio after 48 hrs relative to TPA; type: cell-based; parameters: scale not given: the % may be the effect or the level left; conditions: human gammaherpesvirus 4; procedure, shortened: as §1
[7] = Cytotoxicity against human Raji cells assessed as cell viability at 10 molar ratio after 48 hrs by trypan blue staining relative to TPA; type: cell-based; conditions: read-out: Activity; procedure, shortened: as §2
Raji [8] = experiment: Inhibition of 12-O-tetradecanoylphorbol-13-acetate-induced EBV-early antigen activation in human Raji cells assessed as EA activation at 500 molar ratio after 48 hrs relative to TPA; type: cell-based; parameters: scale not given: the % may be the effect or the level left; conditions: human gammaherpesvirus 4; procedure, shortened: as §1
[9] = Cytotoxicity against human Raji cells assessed as cell viability at 1000 molar ratio after 48 hrs by trypan blue staining relative to TPA; type: cell-based; conditions: read-out: Activity; procedure, shortened: as §2

Compound | Activity (Raji [1]) | Activity (Raji [2]) | IC50 [3] | viability at 48 h, 500 molar ratio relative to TPA [4] | viability at 48 h, 100 molar ratio relative to TPA [5] | Activity (Raji [6]) | viability at 48 h, 10 molar ratio relative to TPA [7] | Activity (Raji [8]) | viability at 48 h, 1000 molar ratio relative to TPA [9]
CC1=C(/C=C/C(C)=C/C=C/C(C)=C/C=C/C=C(C)/C=C/C=C(C)/C=C/C2=C(C)CCCC2(C)C)C(C)(C)CCC1 [BETA CAROTENE] | 100% | 9.1% | 400 molar ratio |  |  |  |  |  | 
COc1c(O)cc2c(c1CC=C(C)C)OC(=O)c1c(cc(O)c(CC=C(C)C)c1O)O2 [GARCINISIDONE A] | 91.6% | 0% | 365 molar ratio | > 80% | > 80% | 78.3% | > 80% | 44.2% | 70%
COc1c(O)cc2c(c1CC=C(C)C)OC(=O)c1c(cc3c(c1O)C=CC(C)(C)O3)O2 [GARCINISIDONE B] | 100% | 0% | 410 molar ratio | > 80% | > 80% | 81.7% | > 80% | 50.6% | 70%
CC(C)=CCc1c2c(c(O)c3c1Oc1cc(O)c4c(c1OC3=O)C=CC(C)(C)O4)C=CC(C)(C)O2 [GARCINISIDONE C] | 93.5% | 0% | 370 molar ratio | > 80% | > 80% | 72.2% | > 80% | 41.8% | 70%
CC(C)=CCc1c(O)c2c(c3c1OC(C)(C)C=C3)Oc1cc(O)c3c(c1OC2=O)C=CC(C)(C)O3 [GARCINISIDONE D] | 92.8% | 0% | 360 molar ratio | > 80% | > 80% | 72% | > 80% | 40.4% | 60%
CC(C)=CCc1c(O)c(CC=C(C)C)c2c(c1O)C(=O)Oc1c(cc(O)c3c1C=CC(C)(C)O3)O2 [GARCINISIDONE E] | 90.2% | 0% | 350 molar ratio | > 80% | > 80% | 71.1% | > 80% | 40% | 70%
